Data taken from ChEMBL document CHEMBL3817843, “Understanding Oxadiazolothiazinone Biological Properties: Negative Inotropic Activity versus Cytochrome P450-Mediated Metabolism” (J Med Chem, 2016).

Tests used:
Left cardiac atrium [1] = assay: Negative inotropic activity in potassium depolarized guinea pig left atrium assessed as reduction in developed tension at 10^-5 M after 30 mins; format: functional, Cavia porcellus; set-up: scale not given: the % may be the effect or the level left
Left cardiac atrium [2] = assay: Negative inotropic activity in potassium depolarized guinea pig left atrium assessed as reduction in developed tension after 30 mins; format: functional; conditions: Cavia porcellus, 0.5 h
Outline: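 Guinea pig left atria electrically driven at 1 Hz. EC50 taken from log concentration−response curves by Litchfield and Wilcoxon probit analysis, n = 6−7. Not calculated when the maximum effect was below 50%.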

Right cardiac atrium = assay: Negative chronotropic activity in potassium depolarized guinea pig right atrium assessed as reduction in atrial rate at 50 uM after 30 mins; format: functional, Cavia porcellus; set-up: scale not given: the % may be the effect or the level left
Aorta [3] = assay: Vasorelaxant activity in potassium depolarized guinea pig aorta assessed as inhibition of calcium-induced contraction at 50 uM after 30 mins; format: functional, Cavia porcellus; set-up: scale not given: the % may be the effect or the level left
Outline: (§1)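 Guinea pig aortic strips depolarized with K+ (80 mM). Calcium-induced contraction measured; inhibition expressed as percent change from control, n = 3−5.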

Left cardiac atrium [4] = assay: Potency index, ratio of diltiazem EC50 to compound EC50 for negative inotropic activity against potassium depolarized guinea pig left atrium
[5] = Half life in human liver microsomes assessed as CYP-mediated compound degradation at 1 uM by LC-MS analysis
Left cardiac atrium [6] = assay: Negative inotropic activity in potassium depolarized guinea pig left atrium assessed as reduction in developed tension at 10^-6 M after 30 mins; format: functional, Cavia porcellus; set-up: scale not given: the % may be the effect or the level left
Aorta [7] = assay: Vasorelaxant activity in potassium depolarized guinea pig aorta assessed as inhibition of calcium-induced contraction at 10^-4 M after 30 mins; format: functional, Cavia porcellus; set-up: scale not given: the % may be the effect or the level left; outline: as §1
[8] = Relaxant activity in potassium depolarized guinea pig ileum longitudinal smooth muscle assessed as inhibition of calcium-induced contraction at 0.05 uM after 30 mins; format: functional, Cavia porcellus; set-up: scale not given: the % may be the effect or the level left
[9] = Relaxant activity in potassium depolarized guinea pig ileum longitudinal smooth muscle assessed as inhibition of calcium-induced contraction after 30 mins; format: functional, tissue-based; conditions: Cavia porcellus, 0.5 h
Cytochrome P450 2C19 = Cytochrome P450 2C19 (Homo sapiens, UniProt P33261); assay: Inhibition of CYP2C19 in human liver microsomes using (S)-mephenytoin as substrate after 40 mins by LC-MS analysis
Cytochrome P450 2D6 = Cytochrome P450 2D6 (Homo sapiens, UniProt P10635); assay: Inhibition of CYP2D6 in human liver microsomes using dextromethorphan as substrate after 10 mins by LC-MS analysis
Liver microsome = assay: Stability in human liver microsomes at 1 uM after 2 to 60 mins by LC-MS analysis in absence of NADPH
Cytochrome P450 1A2 = molecular target: T1, Cytochrome P450 1A2 (Homo sapiens, UniProt P05177); assay: Inhibition of CYP1A2 in human liver microsomes using phenacetin as substrate after 30 mins by LC-MS analysis
T1 sequence (P05177 whole entry): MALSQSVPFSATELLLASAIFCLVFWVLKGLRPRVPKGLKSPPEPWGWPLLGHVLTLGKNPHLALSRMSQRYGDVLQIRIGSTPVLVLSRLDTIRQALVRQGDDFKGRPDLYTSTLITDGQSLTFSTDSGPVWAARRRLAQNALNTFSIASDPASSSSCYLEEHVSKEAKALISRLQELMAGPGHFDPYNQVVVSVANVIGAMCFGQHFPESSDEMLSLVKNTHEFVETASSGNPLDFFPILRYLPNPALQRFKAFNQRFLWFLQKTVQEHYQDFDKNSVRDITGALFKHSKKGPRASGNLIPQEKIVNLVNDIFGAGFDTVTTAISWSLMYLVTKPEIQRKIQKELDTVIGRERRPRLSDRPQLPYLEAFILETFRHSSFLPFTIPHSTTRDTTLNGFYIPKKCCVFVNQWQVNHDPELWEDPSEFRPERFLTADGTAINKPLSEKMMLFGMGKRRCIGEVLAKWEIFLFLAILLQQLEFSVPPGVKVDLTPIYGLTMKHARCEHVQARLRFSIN

Cytochrome P450 2C9 = Cytochrome P450 2C9 (Homo sapiens, UniProt P11712); assay: Inhibition of CYP2C9 in human liver microsomes using tolbutamide as substrate after 20 mins by LC-MS analysis
in vitro = conditions: human, liver microsomes
Left cardiac atrium [10] = assay: Negative inotropic activity in potassium depolarized guinea pig left atrium assessed as reduction in developed tension at 5 uM after 30 mins; format: functional, Cavia porcellus; set-up: scale not given: the % may be the effect or the level left
[11] = Relaxant activity in potassium depolarized guinea pig ileum longitudinal smooth muscle assessed as inhibition of calcium-induced contraction at 10^-5 M after 30 mins; format: functional, Cavia porcellus; set-up: scale not given: the % may be the effect or the level left

Cytochrome P450 2D6, sequence (P10635 whole entry): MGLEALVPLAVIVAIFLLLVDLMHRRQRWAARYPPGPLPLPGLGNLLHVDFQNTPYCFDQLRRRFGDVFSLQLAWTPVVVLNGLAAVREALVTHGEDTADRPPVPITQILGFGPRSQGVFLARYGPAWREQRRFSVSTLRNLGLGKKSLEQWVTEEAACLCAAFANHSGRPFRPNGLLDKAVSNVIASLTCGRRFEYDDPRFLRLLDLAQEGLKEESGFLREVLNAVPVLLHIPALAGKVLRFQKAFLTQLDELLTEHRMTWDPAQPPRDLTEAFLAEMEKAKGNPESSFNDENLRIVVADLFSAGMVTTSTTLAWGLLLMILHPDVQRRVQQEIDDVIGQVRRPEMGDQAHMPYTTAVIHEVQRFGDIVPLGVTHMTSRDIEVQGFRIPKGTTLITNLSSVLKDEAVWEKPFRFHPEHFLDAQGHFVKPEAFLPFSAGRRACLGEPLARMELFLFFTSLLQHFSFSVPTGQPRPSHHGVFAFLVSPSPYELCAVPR
Cytochrome P450 2C9, sequence (P11712 whole entry): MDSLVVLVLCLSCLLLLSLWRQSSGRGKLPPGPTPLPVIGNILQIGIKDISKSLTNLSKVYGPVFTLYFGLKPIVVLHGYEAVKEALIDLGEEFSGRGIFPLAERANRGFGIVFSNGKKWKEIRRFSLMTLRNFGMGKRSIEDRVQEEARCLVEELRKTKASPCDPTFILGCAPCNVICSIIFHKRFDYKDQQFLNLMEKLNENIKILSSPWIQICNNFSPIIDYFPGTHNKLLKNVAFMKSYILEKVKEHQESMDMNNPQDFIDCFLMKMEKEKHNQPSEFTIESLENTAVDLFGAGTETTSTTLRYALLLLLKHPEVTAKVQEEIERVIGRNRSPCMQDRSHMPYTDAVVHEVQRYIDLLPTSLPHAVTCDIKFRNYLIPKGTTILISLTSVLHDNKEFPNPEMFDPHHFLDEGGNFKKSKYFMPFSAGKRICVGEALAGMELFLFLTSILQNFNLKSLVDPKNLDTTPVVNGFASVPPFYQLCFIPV
Cytochrome P450 2C19, sequence (P33261 whole entry): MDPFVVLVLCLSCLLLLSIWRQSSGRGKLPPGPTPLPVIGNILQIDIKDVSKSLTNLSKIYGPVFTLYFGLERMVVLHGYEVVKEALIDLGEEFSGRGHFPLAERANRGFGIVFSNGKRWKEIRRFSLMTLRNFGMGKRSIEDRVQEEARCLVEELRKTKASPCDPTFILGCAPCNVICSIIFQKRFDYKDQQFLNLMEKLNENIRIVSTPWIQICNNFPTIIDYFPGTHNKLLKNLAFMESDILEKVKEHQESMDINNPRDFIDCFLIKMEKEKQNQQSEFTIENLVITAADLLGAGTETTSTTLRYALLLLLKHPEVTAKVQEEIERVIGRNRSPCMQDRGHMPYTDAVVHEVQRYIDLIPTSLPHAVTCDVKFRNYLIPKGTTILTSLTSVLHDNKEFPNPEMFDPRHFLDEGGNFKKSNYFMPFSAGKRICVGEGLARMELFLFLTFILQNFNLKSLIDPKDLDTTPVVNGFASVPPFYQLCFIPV

Structure (SMILES)	Activity (Left cardiac atrium [1]) [%]	EC50 (Left cardiac atrium [2]) [nM]	Activity (Right cardiac atrium) [%]	Activity (Aorta [3]) [%]	Ratio EC50 (Left cardiac atrium [4])	half-life at 1 µM [5] [min]	Activity (Left cardiac atrium [6]) [%]	Activity (Aorta [7]) [%]	Activity [8] [%]	IC50 [9] [nM]	IC50 (Cytochrome P450 2C19) [nM]	IC50 (Cytochrome P450 2D6) [nM]	Stability (Liver microsome)	IC50 (Cytochrome P450 1A2) [nM]	IC50 (Cytochrome P450 2C9) [nM]	microsomal CLint at 1 µM (in vitro) [µL/min/mg]	Activity (Left cardiac atrium [10]) [%]	Activity [11] [%]
CC1=CSC(O)(c2ccccc2)c2noc(=O)n21 (stereo not drawn)	95	230	14	4	3.4													
CCOC1(c2ccc(OC)cc2)SC=C(C)n2c1noc2=O (stereo not drawn)		22	3			6	76	29	86	17	2500	12500	Stable	5200	13600	278		
CCOC1(c2cccc(OC)c2)SC=C(C)n2c1noc2=O (stereo not drawn)		38	2					31									71	43
